# Laboratory results published in ChEMBL document CHEMBL3259712, “New 5-unsubstituted dihydropyridines with improved CaV1.3 selectivity as potential neuroprotective agents against ischemic injury” (J Med Chem, 2014).
# Assays:
# Type in all cases: functional
# SH-SY5Y [1] = test: Neuroprotective activity against rotenone-oligomycin A-induced oxidative stress in human SH-SY5Y cells assessed as survival at 0.3 uM co-incubated rot/oligo for 24 hrs by MTT assay (Rvb =65.6 +/- 1.3%); settings: read-out: Survival
# SH-SY5Y [2] = test: Neuroprotective activity against rotenone-oligomycin A-induced oxidative stress in human SH-SY5Y cells assessed as survival incubated with rot/oligo for 8 hrs followed by treated with compound at 0.3 uM for 16 hrs by MTT assay (Rvb =70.6 +/- 1.8%); settings: read-out: Survival
# How it was run: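 SH-SY5Y cells cultured 24 h, then exposed to rotenone/oligomycin A (30/10 μM) for 8 h at 37 °C. Stressor removed; compound in 1% FBS medium added for 16 h. DMSO-only control. MTT reduction (5 mg/mL, 2 h, 37 °C; OD 540 nm). Survival relative to untreated basal; mean ± SEM of five to seven cultures in triplicate.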
# SH-SY5Y [3] = test: Neuroprotective activity against rotenone-oligomycin A-induced oxidative stress in human SH-SY5Y cells assessed as protection incubated with rot/oligo for 8 hrs followed by treated with compound at 0.3 uM for 16 hrs by MTT assay relative to control
# SH-SY5Y [4] = test: Neuroprotective activity against rotenone-oligomycin A-induced oxidative stress in human SH-SY5Y cells assessed as protection at 0.3 uM co-incubated rot/oligo for 24 hrs by MTT assay relative to control
structure (smiles),measurement,setting,value
COc1ccc2[nH]cc(CCNC(C)=O)c2c1 [MELATONIN],viability at 0.3 µM,SH-SY5Y [1],82.5%
same,viability at 0.3 µM,SH-SY5Y [2],87.8%
same,Activity,SH-SY5Y [3],58.3%
same,Activity,SH-SY5Y [4],44.7%
